For one series, the system named is Saccharomyces cerevisiae. Kind of series: Antimicrobial activity against Saccharomyces cerevisiae ATCC 9763 after 24 hrs by broth microdilution assay. Type of series: functional. As to conditions: ATCC 9763, 24 h. In a few lines:
(§1)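 Broth dilution MIC. Stock is 10 mg compound in 1 mL DMSO, serially diluted in Mueller–Hinton broth for bacteria or Sabouraud liquid medium for yeasts and mould. Tubes are inoculated at 10⁵ cfu/mL and incubated at 37 °C for 24 h. Controls are medium alone and medium with DMSO at matching dilutions. MIC is the lowest concentration giving complete growth inhibition.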
(In general: Dilution methods test growth across graded concentrations, often in twofold steps.)

For a further series, the system named is Enterococcus faecalis. Briefly: Antimicrobial activity against Streptococcus faecalis ATCC 14506 after 24 hrs by broth microdilution assay. As to conditions: ATCC 14506, 24 h. It is filed as functional. An outline of the steps:
as §1

Another series has as its system Candida tropicalis. Kind of series: Antimicrobial activity against Candida tropicalis ATCC 1369 after 24 hrs by broth microdilution assay. It is filed as functional. As to conditions: ATCC 1369, 24 h. In a few lines:
as §1

The test system of another series is Bacillus subtilis. Briefly: Antimicrobial activity against Bacillus subtilis ATCC 60511 after 24 hrs by broth microdilution assay. Type of series: functional. As to conditions: ATCC 60511, 24 h. An outline of the steps:
as §1

In another series the test system is Klebsiella pneumoniae. Kind of series: Antimicrobial activity against Klebsiella pneumoniae ATCC 10031 after 24 hrs by broth microdilution assay. Type of series: functional. Conditions: ATCC 10031, 24 h. In a few lines: as §1
The test system of a further series is Staphylococcus aureus. Kind of series: Antimicrobial activity against Staphylococcus aureus ATCC 11632 after 24 hrs by broth microdilution assay. It is filed as functional. Conditions: ATCC 11632, 24 h. An outline of the steps:
as §1

Series [1] has as its system Mycobacterium tuberculosis. Briefly: Antimycobacterial activity against Mycobacterium tuberculosis H37Rv after 21 days by broth dilution assay. Type of series: functional. Conditions: 504 h. An outline of the steps: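 Middlebrook 7H9 broth with 10% albumin-dextrose-catalase and 0.2% glycerol; frozen culture thawed, diluted to 10⁵ cfu/mL and used as inoculum. Compounds taken up in DMSO and diluted twice in broth, 1.3% DMSO final. Incubated at 37 °C. Growth judged by eye against drug-free and inoculum-free controls and isoniazid. MIC is the lowest concentration inhibiting ≥99% of the starting population.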

Another series concerns Pseudomonas aeruginosa. Kind of series: Antimicrobial activity against Pseudomonas aeruginosa ATCC 10145 after 24 hrs by broth microdilution assay. It is filed as functional. Conditions: ATCC 10145, 24 h. In a few lines:
as §1

The subject of the next series is Aspergillus niger. Briefly: Antimicrobial activity against Aspergillus niger ATCC 6275 after 24 hrs by broth microdilution assay. Type of series: functional. Conditions: ATCC 6275, 24 h. In a few lines: as §1
In the next series the test system is Escherichia coli. Kind of series: Antimicrobial activity against Escherichia coli ATCC 10536 after 24 hrs by broth microdilution assay. Type of series: functional. Conditions: ATCC 10536, 24 h. An outline of the steps:
as §1

In a further series the test system is A549. Briefly: Cytotoxicity against human A549 cells at 250 uM. Conditions: a549, 250 µM. Type of series: cell-based. An outline of the steps: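 A549 lung adenocarcinoma cells are grown with fetal bovine serum. Compounds are taken from 10 mM DMSO stocks stored at −20 °C and diluted in culture medium, with treatments at 50–250 µM. Viability is read by MTT assay against untreated cells and a DMSO vehicle control.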

In general, MIC refers to the smallest concentration in the dilution series that meets the test's criterion for growth inhibition. The low end stands for inhibition by little substance, the high end for a need for much substance.

Values after ≈ are worked out from the molar mass of the structure shown.

As to `CC(C)c1csc(-c2nnc(S)n2/N=C/c2ccc(Br)cc2)n1`, the MIC is 125 µg/mL (≈ 306 µM) against Saccharomyces cerevisiae; 125 µg/mL (≈ 306 µM) in the series on Enterococcus faecalis; 62.5 µg/mL (≈ 153 µM) with Candida tropicalis; 125 µg/mL (≈ 306 µM) with Bacillus subtilis; 125 µg/mL (≈ 306 µM) against Klebsiella pneumoniae; 62.5 µg/mL (≈ 153 µM) with Staphylococcus aureus. Moreover, the MIC worked out at 125 µg/mL (≈ 306 µM) in [1], 62.5 µg/mL (≈ 153 µM) in the series on Pseudomonas aeruginosa, 62.5 µg/mL (≈ 153 µM) against Aspergillus niger and 62.5 µg/mL (≈ 153 µM) against Escherichia coli.

Turning to `COc1cc(/C=N/n2c(S)nnc2-c2nc(C(C)C)cs2)cc(OC)c1OC`, the MIC was determined as 62.5 µg/mL (≈ 149 µM) against Saccharomyces cerevisiae; 62.5 µg/mL (≈ 149 µM) with Enterococcus faecalis; 125 µg/mL (≈ 298 µM) against Candida tropicalis; 125 µg/mL (≈ 298 µM) in the series on Bacillus subtilis; 62.5 µg/mL (≈ 149 µM) in the series with Klebsiella pneumoniae; 125 µg/mL (≈ 298 µM) in the series with Staphylococcus aureus. Further, the MIC in [1] was found to be 125 µg/mL (≈ 298 µM); in the series on Pseudomonas aeruginosa, 125 µg/mL (≈ 298 µM); with Aspergillus niger it was 62.5 µg/mL (≈ 149 µM); with Escherichia coli it was 62.5 µg/mL (≈ 149 µM).

As for `CC(C)c1csc(-c2nnc(-c3ccc([N+](=O)[O-])cc3)o2)n1`, the MIC in the series with Saccharomyces cerevisiae amounted to 16 µg/mL (≈ 50.6 µM); with Enterococcus faecalis it was 31.2 µg/mL (≈ 98.8 µM); against Candida tropicalis it was 16 µg/mL (≈ 50.6 µM); against Bacillus subtilis, 31.2 µg/mL (≈ 98.8 µM); against Klebsiella pneumoniae, 62.5 µg/mL (≈ 198 µM); against Staphylococcus aureus it was 16 µg/mL (≈ 50.6 µM). The MIC in [1] was 62.5 µg/mL (≈ 198 µM); in the series with Pseudomonas aeruginosa, 31.2 µg/mL (≈ 98.8 µM); with Aspergillus niger, 31.2 µg/mL (≈ 98.8 µM); with Escherichia coli it was 125 µg/mL (≈ 395 µM). Moreover, the Activity in the series with A549 was found to be 50%.

Take `Cc1ccc(-c2nnc(-c3nc(C(C)C)cs3)o2)cc1`: the MIC worked out at 62.5 µg/mL (≈ 219 µM) in the series on Saccharomyces cerevisiae; 16 µg/mL (≈ 56.1 µM) in the series with Enterococcus faecalis; 125 µg/mL (≈ 438 µM) in the series on Candida tropicalis; 31.2 µg/mL (≈ 110 µM) in the series with Bacillus subtilis; 125 µg/mL (≈ 438 µM) in the series with Klebsiella pneumoniae; 31.2 µg/mL (≈ 110 µM) in the series on Staphylococcus aureus. The MIC was 16 µg/mL (≈ 56.1 µM) in series [1], 125 µg/mL (≈ 438 µM) against Pseudomonas aeruginosa, 31.2 µg/mL (≈ 110 µM) with Aspergillus niger and 62.5 µg/mL (≈ 219 µM) against Escherichia coli.

As for `COc1ccc(-c2nnc(-c3nc(C(C)C)cs3)o2)cc1`, the MIC in the series on Saccharomyces cerevisiae, in the series with Enterococcus faecalis, in the series with Candida tropicalis, with Bacillus subtilis, against Klebsiella pneumoniae and against Staphylococcus aureus was 31.2 µg/mL (≈ 104 µM) each time. For the same compound, the MIC in series [1] was 16 µg/mL (≈ 53.1 µM); with Pseudomonas aeruginosa, 16 µg/mL (≈ 53.1 µM); against Aspergillus niger, 31.2 µg/mL (≈ 104 µM); in the series with Escherichia coli, 16 µg/mL (≈ 53.1 µM).

`CC(=O)N1N=C(c2nc(C(C)C)cs2)OC1(C)C`: the MIC in the series with Saccharomyces cerevisiae came out at 62.5 µg/mL (≈ 234 µM); in the series with Enterococcus faecalis, 125 µg/mL (≈ 468 µM); with Candida tropicalis, 62.5 µg/mL (≈ 234 µM); against Bacillus subtilis, 125 µg/mL (≈ 468 µM); against Klebsiella pneumoniae it was 125 µg/mL (≈ 468 µM); in the series with Staphylococcus aureus, 62.5 µg/mL (≈ 234 µM). In addition, the MIC in series [1] came out at 125 µg/mL (≈ 468 µM); in the series with Pseudomonas aeruginosa it was 125 µg/mL (≈ 468 µM); against Aspergillus niger it was 62.5 µg/mL (≈ 234 µM); against Escherichia coli it was 125 µg/mL (≈ 468 µM).

Regarding `CC(=O)N1N=C(c2nc(C(C)C)cs2)OC1(C)c1ccccc1` (stereo unspecified), the MIC against Saccharomyces cerevisiae worked out at 125 µg/mL (≈ 379 µM); with Enterococcus faecalis it was 31.2 µg/mL (≈ 94.9 µM); with Candida tropicalis, 31.2 µg/mL (≈ 94.9 µM); in the series with Bacillus subtilis, 62.5 µg/mL (≈ 190 µM); against Klebsiella pneumoniae it was 62.5 µg/mL (≈ 190 µM); in the series on Staphylococcus aureus, 31.2 µg/mL (≈ 94.9 µM). The MIC in series [1] was 62.5 µg/mL (≈ 190 µM); against Pseudomonas aeruginosa, 31.2 µg/mL (≈ 94.9 µM); against Aspergillus niger it was 62.5 µg/mL (≈ 190 µM); against Escherichia coli, 62.5 µg/mL (≈ 190 µM).

As for `CC(=O)N1N=C(c2nc(C(C)C)cs2)OC1(C)c1ccc(O)cc1` (stereo unspecified), the MIC against Saccharomyces cerevisiae turned out to be 31.2 µg/mL (≈ 90.5 µM); against Enterococcus faecalis, 31.2 µg/mL (≈ 90.5 µM); with Candida tropicalis it was 31.2 µg/mL (≈ 90.5 µM); in the series with Bacillus subtilis, 31.2 µg/mL (≈ 90.5 µM); against Klebsiella pneumoniae, 16 µg/mL (≈ 46.3 µM); against Staphylococcus aureus, 16 µg/mL (≈ 46.3 µM). The minimal inhibitory concentration (MIC) came out at 62.5 µg/mL (≈ 181 µM) in series [1], 62.5 µg/mL (≈ 181 µM) with Pseudomonas aeruginosa, 125 µg/mL (≈ 362 µM) with Aspergillus niger and 16 µg/mL (≈ 46.3 µM) with Escherichia coli.

Regarding `COc1ccc(C2(C)OC(c3nc(C(C)C)cs3)=NN2C(C)=O)cc1` (stereo unspecified), the MIC against Saccharomyces cerevisiae worked out at 4 µg/mL (≈ 11.1 µM); against Enterococcus faecalis, 125 µg/mL (≈ 348 µM); against Candida tropicalis, 8 µg/mL (≈ 22.3 µM); against Bacillus subtilis, 31.2 µg/mL (≈ 86.9 µM); against Klebsiella pneumoniae it was 125 µg/mL (≈ 348 µM); against Staphylococcus aureus, 31.2 µg/mL (≈ 86.9 µM). Further, the MIC was determined as 62.5 µg/mL (≈ 174 µM) in [1], 125 µg/mL (≈ 348 µM) in the series with Pseudomonas aeruginosa, 8 µg/mL (≈ 22.3 µM) in the series with Aspergillus niger and 125 µg/mL (≈ 348 µM) against Escherichia coli.

Values taken from ChEMBL document CHEMBL1157864, “Synthesis of some novel 2-substituted-5-[isopropylthiazole] clubbed 1,2,4-triazole and 1,3,4-oxadiazoles as potential antimicrobial and antitubercular agents” (Eur J Med Chem, 2010).
